This assay concerns HEp-2 RSV CPE, time of addition, CellTiter-Glo viability. Description: protection from RSV CPE by addition time, mechanism study for RSV inhibitor project, cell-based, time of addition, HEp-2 (AID 504829). As to conditions: at 25 µM, stronger effect = higher value. The method, boiled down: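 System: HEp-2 human cell line, virus-infected | Doses: 25 µM single dose, 0.5% DMSO | Times: 6-day incubation at 37 °C after infection | Signal: ATP-based luminescence with CellTiter-Glo reagent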

[1] abbreviates: measured here: added 1 h before infection.
The mark [2] stands for this setting: measured here: added 1 h post infection.
[3] abbreviates: measured here: added 7 h post infection.
The mark [4] stands for this setting: measured here: added 21 h post infection.
Where [5] appears, read: measured here: added 24 h post infection.

As usually defined, the viability is the share of living cells, or the viability signal relative to a control. `Cc1ccc(NC(=O)[C@@H]2CCCN2S(=O)(=O)c2cccc3cccnc23)c(C)c1`: the viability (protection from CPE) is 77.1%. In addition, the viability under setting [1] was 87.5%. For the same compound, the viability under setting [2] was found to be 56%. For the same compound, the viability under setting [3] came out at 51.8%. Further, the viability under setting [4] was found to be 29%. Under setting [5], this compound showed a viability of 23.1%.

As to `COc1ccc(C)c(NC(=O)[C@@H]2CCCN2S(=O)(=O)c2cccc3cccnc23)c1`, the viability (protection from CPE) is 81.8%. In addition, under setting [1], the viability came to 90.4%. This compound registered a viability under setting [2] of 63.3%. In addition, the viability under setting [3] is 52.1%. Under setting [4], this compound came in with a viability of 34.3%. This compound also showed a viability under setting [5] of 24.8%.

In the case of `Cc1ccc(C)c(NC(=O)[C@@H]2CCCN2S(=O)(=O)c2cccc3cccnc23)c1`, the viability (protection from CPE) is 91.4%. The viability under setting [1] worked out at 91.6%. In addition, under setting [2], the viability amounted to 61.7%. The viability under setting [3] was determined as 49.6%. Besides, the viability under setting [4] stood at 35.1%. The compound also yielded a viability under setting [5] of 27.7%.

Source of the values: PubChem BioAssay AID504829 (Southern Research Specialized Biocontainment Screening …, 2011).
